Measured values from paper PMC7114172 (ACS Omega, 2020).
Bridge positions count the residues as written; N and C are the ends. Square brackets hold non-standard residues; d marks the D form. Ends that are not written are not given here. Peptide text beside a SMILES is read from it. * marks the point of attachment. Myristoyl = CCCCCCCCCCCCCC(=O)*; Phe(ol) = N[C@H](CO)Cc1ccccc1; Aib = CC(C)(N)C(=O)O; NHCH2CH2OH = OCCN*; For = O=C*

What was measured:
[1] = tested on: S. aureus (ATCC 8530); settings: concentration at which no viable colonies are formed; 10 mM phosphate buffer pH 7.4; cited from earlier work
[2] = tested on: E. coli K-12 strain MG1655 (CGSC-7740); settings: concentration at which no viable colonies are formed; 10 mM phosphate buffer pH 7.4; cited from earlier work
[3] = tested on: LPS E. coli K-235; experiment: LPS binding, dansyl cadaverine; design: species or system Escherichia coli; settings: LPS E. coli K-235 280 μg/mL, DC 12 μM, 10 mM phosphate buffer pH 7.4, 25 °C
Procedure, shortened: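 Test peptide was added in small successive aliquots to a preformed DC:LPS complex. […] Excitation was at 340 nm and emission scanned 420–600 nm (slits 2.5/5 nm). Probe occupancy was calculated as (F−F0)/(Fmax−F0), where F0 is DC alone, Fmax is DC at maximum LPS, and F is DC–LPS at each peptide concentration. A positive-control peptide was run first.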

Compound	MBC, S. aureus [1] [µM]	MBC, E. coli [2] [µM]	Relative binding affinity to LPS (DC displacement) [3]
Myristoyl-FCPRRYKQIGTGLPGTKCK (disulfide 2-18 (inferred)) [MPhd2]	5	6	–
ACPIFTKIQGTYRGKAKCK (disulfide 2-18 (inferred)) [Phd1]	20	19	more affinity as compared to Phd2-3 and MPhd2-3
CC(=O)NC(C)(C)C(=O)N1CCC[C@H]1C(=O)NC(C)(C)C(=O)N[C@@H](C)C(=O)NC(C)(C)C(=O)N[C@@H](C)C(=O)N[C@@H](CCC(N)=O)C(=O)NC(C)(C)C(=O)N[C@H](C(=O)NC(C)(C)C(=O)NCC(=O)N[C@@H](CC(C)C)C(=O)NC(C)(C)C(=O)N1CCC[C@H]1C(=O)N[C@H](C(=O)NC(C)(C)C(=O)NC(C)(C)C(=O)N[C@@H](CCC(=O)O)C(=O)N[C@@H](CCC(N)=O)C(=O)N[C@H](CO)Cc1ccccc1)C(C)C)C(C)C [alamethicin] (Ac-[Aib]P[Aib]A[Aib]AQ[Aib]V[Aib]GL[Aib]PV[Aib][Aib]EQ[Phe(ol)]; N-terminus assumed)	–	–	weak affinity as compared to polymyxin B
CC(C)C[C@@H](NC(=O)[C@H](C)NC(=O)CNC(=O)[C@@H](NC=O)C(C)C)C(=O)N[C@@H](C)C(=O)N[C@@H](C(=O)N[C@H](C(=O)N[C@@H](C(=O)N[C@@H](Cc1c[nH]c2ccccc12)C(=O)N[C@H](CC(C)C)C(=O)N[C@@H](Cc1c[nH]c2ccccc12)C(=O)N[C@H](CC(C)C)C(=O)N[C@@H](Cc1c[nH]c2ccccc12)C(=O)N[C@H](CC(C)C)C(=O)N[C@@H](Cc1c[nH]c2ccccc12)C(=O)NCCO)C(C)C)C(C)C)C(C)C [gramicidin A] (For-VGA[dL]A[dV]V[dV]W[dL]W[dL]W[dL]W-NHCH2CH2OH; N-terminus and C-terminus assumed)	–	–	weak affinity as compared to polymyxin B
cyclized isooctanoyl BTBB(BF^dLBBT) (lariat or depsi) [polymyxin B]	–	–	strong binding compared to HBD2-3 as well as LL37 and melittin
Myristoyl-SCLPKEEQIGKSTRGRKCRRKK (disulfide 2-18 (inferred)) [MPhd3]	4	4	–
Myristoyl-ACPIFTKIQGTYRGKAKCK (disulfide 2-18 (inferred)) [MPhd1]	5	5	more affinity as compared to Phd2-3 and MPhd2-3
